This note sets out measurements from ChEMBL document CHEMBL1157292, “(+)-agelasine D: improved synthesis and evaluation of antibacterial and cytotoxic activities” (J Nat Prod, 2006).

The subject of experiment [1] is ACHN. Description: (§1) Cytotoxicity against multidrug-resistant human ACHN cells after 72 hrs by fluorometric microculture cytotoxicity assay. It counts as functional, cell-based. In a few lines:
(§2)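 FMCA method: compounds dissolved in 10% DMSO were tested at 10 concentrations, 0.15625–80 μM, each in triplicate. Plates included solvent, medium, Triton X-100 and PBS controls. Cells were exposed for 72 h, washed with PBS, and incubated with FDA for 40 min. Fluorescence, proportional to living cells, gave a survival index at each concentration. Values are mean ± SEM of triplicates, fitted by nonlinear regression.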

In experiment [2] the test system is Mycobacterium tuberculosis. Description: Antibacterial activity against Mycobacterium tuberculosis by standard broth microdilution technique. It counts as functional.
The test system of another experiment is Staphylococcus aureus. Description: Antibacterial activity against Staphylococcus aureus ATCC 25923 by standard broth microdilution technique. It counts as functional. In a few lines: (§3)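 Exponential-phase cultures were diluted to a final inoculum of 1 × 10⁶ CFU/mL and mixed 1:1 with serial dilutions made in double-distilled water. Medium was 2% bactopeptone water for S. aureus, E. coli and P. aeruginosa, and brain heart infusion broth for E. faecalis and S. pyogenes. Incubated at 37 °C overnight. MIC was the lowest concentration without visible growth. Gentamycin served as internal control.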

A further experiment relates to Escherichia coli. As to the kind of experiment: Antibacterial activity against Escherichia coli ATCC 25922 by standard broth microdilution technique. The experiment is classed as functional. In a few lines: as §3
The next experiment relates to Bacteroides fragilis. Description: Antibacterial activity against Bacteroides fragilis DSM 2151 by standard broth microdilution technique. The experiment is classed as functional. In short, it runs like this:
(§4)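 Strains kept at -80 °C and grown on blood agar at 35 °C for 24 h before testing. DMSO stocks were serially 2-fold diluted in reduced Wilkins-Chalgren broth to final 0.125–32 μg/mL. Colony suspension was set to 0.5 McFarland and diluted 1:10 (~1.5 × 10⁷ CFU/mL); 10 μL was added per well, in triplicate. Incubated anaerobically at 35 °C for 48 h. MIC was the lowest concentration without visible growth. Tests were repeated at least once.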

Experiment [3] concerns Bacteroides thetaiotaomicron. As to the kind of experiment: Antibacterial activity against Bacteroides thetaiotaomicron DSM 2255 by standard broth microdilution technique. It counts as functional. In short, it runs like this:
as §4

The test system of experiment [4] is U-937/GTB. As to the kind of experiment: Cytotoxicity against human U937 GTB cells after 72 hrs by fluorometric microculture cytotoxicity assay. It counts as functional, cell-based. In short, it runs like this:
as §2

Experiment [5] can be described thus: Cytotoxicity against human RPMI 8226/s cells after 72 hrs by fluorometric microculture cytotoxicity assay. It counts as functional, cell-based. To be noted: RPMI8226/S. In short, it runs like this:
as §2

Experiment [6] can be described thus: Cytotoxicity against human CEM/s cells after 72 hrs by fluorometric microculture cytotoxicity assay. It counts as functional, cell-based. In a few lines:
as §2

Experiment [7] relates to ACHN. The experiment is described as §1. It counts as functional, cell-based. In a few lines:
as §2
This is another data set of the same source.

Experiment [8] deals with U-937/GTB. As to the kind of experiment: Cytotoxicity against human U937 GTB cells at 80 uM after 72 hrs by fluorometric microculture cytotoxicity assay. The experiment is classed as functional, cell-based. In a few lines:
as §2

The species named for the next experiment is Homo sapiens. Description: Cytotoxicity against human RPMI 8226/s cells at 80 uM after 72 hrs by fluorometric microculture cytotoxicity assay. The experiment is classed as functional, cell-based. In short, it runs like this:
as §2

Another experiment has as its system CEM/s. Description: Cytotoxicity against human CEM/s cells at 80 uM after 72 hrs by fluorometric microculture cytotoxicity assay. The experiment is classed as functional, cell-based. In short, it runs like this: as §2
Another experiment deals with Streptococcus pyogenes. As to the kind of experiment: Antibacterial activity against Streptococcus pyogenes ATCC 19615 by standard broth microdilution technique. It counts as functional. In short, it runs like this:
as §3

For a further experiment, the system named is Enterococcus faecalis. Description: Antibacterial activity against Enterococcus faecalis by standard broth microdilution technique. The experiment is classed as functional. In short, it runs like this:
as §3

The test system of the next experiment is Pseudomonas aeruginosa. As to the kind of experiment: Antibacterial activity against Pseudomonas aeruginosa ATCC 27853 by standard broth microdilution technique. It counts as functional. In short, it runs like this: as §3
For the next experiment, the system named is L1210. Description: Cytotoxicity against mouse L1210 cells. It counts as functional, cell-based.

In brackets after ≈: the same amount, converted by molar mass. Activity calls are given as the source filed them. The rule behind the calls is not given here. A value given as a limit tells only on which side of the number the result lay.

Regarding `C=C1CC[C@H]2C(C)(C)CCC[C@]2(C)[C@H]1CC/C(C)=C/Cn1c[n+](C)c2nc[n-]/c(=N\OC(C)(C)C)c21`, the outcome in the experiment with ACHN [1], in the experiment with U-937/GTB [8], in the experiment listed under Homo sapiens and in the experiment with CEM/s was inactive. Also, the MIC in experiment [2] was 3.13 µg/mL (≈ 6.34 µM); in the experiment on Staphylococcus aureus it was 6 µg/mL (≈ 12.2 µM); against Escherichia coli it was 32 µg/mL (≈ 64.8 µM); against Bacteroides fragilis, 4 µg/mL (≈ 8.1 µM); in experiment [3] it was 4 µg/mL (≈ 8.1 µM). Also, the IC50 (with U-937/GTB [4]; in [5]; in [6]; with ACHN [7]) was over 80 µM each time.
Turning to `CC(=O)O[C@H]1C(=O)[C@@]2(C)[C@H]([C@H](OC(=O)c3ccccc3)[C@]3(O)C[C@H](OC(=O)[C@H](O)[C@@H](NC(=O)c4ccccc4)c4ccccc4)C(C)=C1C3(C)C)[C@]1(OC(C)=O)CO[C@@H]1C[C@@H]2O` [PACLITAXEL], the half-maximal inhibitory concentration (IC50) in [5] and in experiment [6] was 0.007 µM in each case.
On to `C=C1CC[C@H]2C(C)(C)CCC[C@]2(C)[C@H]1CC/C(C)=C/Cn1c[n+](C)c2nc[n-]/c(=N\OC)c21`, for which the MIC was over 6.25 µg/mL in experiment [2]; 2 µg/mL (≈ 4.43 µM) with Staphylococcus aureus; 2 µg/mL (≈ 4.43 µM) against Streptococcus pyogenes; 8 µg/mL (≈ 17.7 µM) in the experiment with Enterococcus faecalis; 8 µg/mL (≈ 17.7 µM) against Escherichia coli; 32 µg/mL (≈ 70.8 µM) in the experiment with Pseudomonas aeruginosa. The MIC (against Bacteroides fragilis; in [3]) was 4 µg/mL (≈ 8.86 µM) in each case. The IC50 in the experiment with U-937/GTB [4] came to 1.03 µM; in experiment [5] it was 0.2 µM; in experiment [6], 2.33 µM; in the experiment on ACHN [7], 8.01 µM.
For the molecule `Cc1ncc([N+](=O)[O-])n1CCO` [METRONIDAZOLE], the minimal inhibitory concentration (MIC) against Bacteroides fragilis came to 0.5 µg/mL (≈ 2.92 µM); in experiment [3], 1 µg/mL (≈ 5.84 µM).
As to `COc1cccc2c1C(=O)c1c(O)c3c(c(O)c1C2=O)C[C@@](O)(C(=O)CO)C[C@@H]3O[C@H]1C[C@H](N)[C@H](O)[C@H](C)O1` [DOXORUBICIN], the half-maximal inhibitory concentration (IC50) was found to be 0.13 µM in experiment [5] and 0.18 µM in experiment [6].
On to `CO[C@H]1/C=C/O[C@@]2(C)Oc3c(C)c(O)c4c(O)c(c(/C=N/N5CCN(C)CC5)c(O)c4c3C2=O)NC(=O)/C(C)=C\C=C\[C@H](C)[C@H](O)[C@@H](C)[C@@H](O)[C@@H](C)[C@H](OC(C)=O)[C@@H]1C` [RIFAMPIN], for which, in experiment [2], the minimum inhibitory concentration (MIC) turned out to be 0.25 µg/mL (≈ 0.304 µM).
For the molecule `C=C1CC[C@H]2C(C)(C)CCC[C@]2(C)[C@H]1CC/C(C)=C/Cn1c[n+](C)c2ncnc(N)c21.[Cl-]`, the minimal inhibitory concentration (MIC) was over 6.25 µg/mL in experiment [2]; 1 µg/mL with Staphylococcus aureus; 2 µg/mL against Streptococcus pyogenes; 8 µg/mL with Enterococcus faecalis; 8 µg/mL in the experiment with Escherichia coli; 16 µg/mL in the experiment with Pseudomonas aeruginosa. Moreover, the figures for the MIC (with Bacteroides fragilis; in experiment [3]) were 16 µg/mL and 8 µg/mL, respectively. Moreover, the IC50 is 5.59 µM with U-937/GTB [4], 3.7 µM in experiment [5], 4.68 µM in experiment [6] and 25 µM with ACHN [7].
`C/C(=C\Cn1c[n+](C)c2ncnc(N)c21)CC[C@@]1(C)[C@H](C)CC[C@@]2(C)C(COC(=O)c3cc(Br)c[nH]3)=CCC[C@@H]12` came in with a concentration for half-maximal inhibition (IC50) with L1210 of 4.8 µM.
